For 15 compounds, EC50 and CC50 results are on record in PubChem BioAssay AID2833 (NMMLSC, 2010).

Activity calls are given as the source filed them.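 Rule for the calls: active = toxic dose over reversal dose above 10, when toxic dose is under 15 µM; inactive = the rest.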 Bounds are passed on as bounds.

This assay has as its system Jurkat/DNR viability with daunorubicin, trypan blue, 3 d. In words: daunorubicin chemosensitization of ABCB1-expressing cells, SAR follow-up, cell-based, Jurkat/DNR, trypan blue viability, one SAR set (AID 2833). The conditions noted are these: for CC50: measured here: toxicity without chemotherapeutic (TD50). The gist of the method:
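Material: Jurkat/DNR resistant cells; Amount: 100,000 cells per mL; Probe or stimulus: daunorubicin at a constant, fixed level throughout exposure; Doses: test compound series spanning 1–100 µM, three logs; Incubation: 3-day compound exposure with daunorubicin; Signal: trypan blue microscopy counting; Measure: compound level giving 50% viability loss (CR50).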

For the compound `CCCCn1c(O)c(N=Nc2ccccn2)c2ccccc21`, the EC50 is 13.3 µM (inactive) and the CC50 worked out at 13.3 µM.
For the compound `O=[N+]([O-])c1ccc(Nc2nc(Cl)nc(NCCO)n2)cc1`, the EC50 is 9.67 µM (inactive) and the cytotoxic concentration (CC50) was 12.8 µM.
As for `COc1ccc(/C=N/NC(=O)c2cccnc2)cc1CN1CCN(c2ccc(F)cc2)CC1`, the EC50 is 17.5 µM (inactive) and the 50% cytotoxic concentration (CC50) stood at 24.1 µM.
As to `COc1ccc(-c2nn(-c3ccccc3)cc2/C=C/C(=O)N2CCN(c3ccccn3)CC2)cc1`, the EC50 was 9.9 µM (inactive) and the CC50 was 15.2 µM.
As to `CC1=NN(c2ccc([N+](=O)[O-])cc2)C(=O)/C1=C/N(C)C`, the EC50 was 34.5 µM (inactive) and the 50% cytotoxic concentration (CC50) came out at 34.5 µM.
With `N#Cc1ccc(-c2ccc(OCC(=O)NCCc3ccccc3)cc2)cc1`, the EC50 is 43.8 µM (inactive) and the half-maximal cytotoxic concentration (CC50) is 21.4 µM.
As for `CCOC(=O)c1c(NC(=O)CSc2ncccn2)sc2c1CCN(Cc1ccccc1)C2`, the EC50 is 8.81 µM (inactive) and the CC50 came out at 5.1 µM.
Take `CCCCN(C)C1=CC2=CC(=C(C#N)C#N)CCC2CC1` (stereo not given): the EC50 is 12.5 µM (inactive) and the CC50 is 15.2 µM.
As to `Cc1cc(C)c(C#N)c(SCc2c(F)cccc2[N+](=O)[O-])n1`, the EC50 is 29.4 µM (inactive) and the CC50 is 3.05 µM.
As for `Cc1nc2cc(-c3cccc(F)c3)nn2c(N2CCN(C(=O)c3ccco3)CC2)c1C`, the 50% effective concentration (EC50) is 1.18 µM and the CC50 was over 100 µM.
For `O=[N+]([O-])c1ccccc1-c1nc(-c2ccc(Br)o2)no1`, in that order: 14.6 µM (inactive) and 14.6 µM.
In the case of `CCOC(=O)c1cccc(NC(=O)c2cnc3ccccc3n2)c1`, the EC50 was 13.3 µM (inactive) and the CC50 is 15 µM.
For `CCN(CC)P(=O)(Nc1cccc(C(F)(F)F)c1)c1ccc(N(C)C)cc1NC(=O)c1ccco1` (stereo not given), the EC50 is 4.72 µM (inactive) and the 50% cytotoxic concentration (CC50) is 4.54 µM.
On to `COC(=O)c1ccc(C(C(=O)NC2CCCCC2)N(Cc2ccccc2)C(=O)Cc2cccs2)cc1` (stereo not given), for which the EC50 is 10.3 µM (inactive) and the half-maximal cytotoxic concentration (CC50) amounted to 8.81 µM.
As to `CNc1nc2cc([N+](=O)[O-])c([N+](=O)[O-])cc2nc1NC`, the EC50 was 15.2 µM (inactive) and the CC50 amounted to 6.2 µM.
